These results are taken from ChEMBL document CHEMBL1158128, “Cytotoxic styryl-lactones from the leaves and twigs of Polyalthia crassa” (2006).

In brackets after ≈: the same amount, converted by molar mass. Some results are limits rather than exact numbers.

Holding throughout (conditions): read-out: ED50 (the source's name)
The test system of one assay is Lu1. Briefly: Cytotoxicity against human Lu1 cells by SRB assay. It is filed as functional. In a few lines:
(§1)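 Colorimetric cytotoxicity read-out on a panel of cultured mammalian cancer cell lines, run by an earlier published method, with ellipticine as the positive control.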
In general terms: Sulforhodamine B stains cellular protein and so reports cell mass.

The next assay has as its system P388. Briefly: Cytotoxicity against mouse P388 cells by SRB assay. The assay is classed as functional. In a few lines: as §1
A further assay has as its system Col2. Put plainly: Cytotoxicity against human Col2 cells by SRB assay. It is filed as functional. The essentials: as §1
The nature of assay [1]: Cytotoxicity against human BCA1 cells by SRB assay. It is filed as functional. In a few lines: as §1
The nature of assay [2]: Cytotoxicity against rat ASK cells by SRB assay.
The subject of another assay is KB. Briefly: Cytotoxicity against human KB cells by SRB assay. The assay is classed as functional. In a few lines: as §1

In the case of `O=C1C=C[C@H](OC(=O)/C=C/c2ccccc2)[C@H]([C@H](OC(=O)/C=C/c2ccccc2)[C@H](OC(=O)/C=C/c2ccccc2)c2ccccc2)O1`, the EC50 was more than 5 µg/mL in the assay on Lu1; 3.1 µg/mL (≈ 4.84 µM) with P388; more than 5 µg/mL in the assay with Col2; more than 5 µg/mL in assay [1]; more than 5 µg/mL in assay [2]; more than 5 µg/mL in the assay on KB.

As for `O=C1C=C[C@H](OC(=O)/C=C/c2ccccc2)[C@H]([C@H](O)[C@H](O)c2ccccc2)O1`, the EC50 in the assay with Lu1 turned out to be 1.9 µg/mL (≈ 4.99 µM); in the assay with P388, 0.18 µg/mL (≈ 0.473 µM); with Col2, 1.9 µg/mL (≈ 4.99 µM); in assay [1], 0.92 µg/mL (≈ 2.42 µM); in assay [2], 1.6 µg/mL (≈ 4.21 µM); in the assay on KB, 1.7 µg/mL (≈ 4.47 µM).

For `O=C1C=C[C@]2(C[C@H](O)[C@@H](c3ccccc3)O2)O1`, the EC50 in the assay with Lu1 was more than 5 µg/mL; in the assay with P388, 1.1 µg/mL (≈ 4.74 µM); with Col2, 4 µg/mL (≈ 17.2 µM); in assay [1] it was 3.2 µg/mL (≈ 13.8 µM); in assay [2], 3.1 µg/mL (≈ 13.3 µM); in the assay with KB, 3.3 µg/mL (≈ 14.2 µM).

For `O=C(/C=C/c1ccccc1)O[C@@H]1[C@H]([C@@H](O)c2ccccc2)O[C@H]2CC(=O)O[C@@H]12` [(+)-CRASSALACTONE B], the EC50 in the assay with Lu1 was more than 5 µg/mL; with P388, 3.8 µg/mL (≈ 9.99 µM); in the assay on Col2, more than 5 µg/mL; in assay [1] it was more than 5 µg/mL; in assay [2], more than 5 µg/mL; in the assay with KB, more than 5 µg/mL.

Consider `O=C(/C=C/c1ccccc1)O[C@H](c1ccccc1)[C@H]1O[C@@H]2CC(=O)O[C@@H]2[C@H]1O` [(+)-CRASSALACTONE C], for which the EC50 (in the assay with Lu1; in the assay with P388; in the assay with Col2; in assay [1]; in assay [2]; in the assay on KB) was more than 5 µg/mL each time.

For `COc1c(O)cc2c3c(cc4ccccc4c13)NC2=O` [ARISTOLACTAM AII], the EC50 is more than 5 µg/mL in the assay on Lu1; 2.7 µg/mL (≈ 10.2 µM) with P388; more than 5 µg/mL in the assay on Col2; more than 5 µg/mL in assay [1]; more than 5 µg/mL in assay [2]; more than 5 µg/mL with KB.

With `Cc1c2ccncc2c(C)c2c1[nH]c1ccccc12` [ELLIPTECINE], the EC50 worked out at 0.56 µg/mL (≈ 2.27 µM) with Lu1; 0.52 µg/mL (≈ 2.11 µM) with P388; 0.53 µg/mL (≈ 2.15 µM) in the assay with Col2; 0.65 µg/mL (≈ 2.64 µM) in assay [1]; 0.6 µg/mL (≈ 2.44 µM) in assay [2]; 0.65 µg/mL (≈ 2.64 µM) with KB.
